Shown are actives, neighbours in structure and some others; about 2.9% of the full set was active somewhere.
Ecoli rRNA inh: inhibitors of bacterial rRNA selective over humanized ribosomes | GFP signal change (wild-type ribosome), % (no concentration beside the values) | E. coli WT GFP vs humanized-ribosome RFP mutants, fluorescence, 24 h; stronger effect = lower value; DMSO median 0, no signal -100 | 1.6% of 350,000 active;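 active = significant combined selectivity score with lowered wild-type GFP, culture density cut under 30%, mutant RFP and density less affected; inactive = any of these conditions unmet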
Cneo AK release: Cryptococcus neoformans lysis via adenylate kinase release | lysis activity, % at 15 µM | 0.2% of 360,000 active | C. neoformans lysis, adenylate kinase release luminescence, 4 h; normalised: neutral wells 0, clomiphene wells 100;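 active = mean lysis activity across replicates of at least 80%, whatever share of replicates individually reach that level; inactive = mean lysis activity below 80%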
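Material: C. neoformans cells; Schedule: 4 h static compound exposure, 37 °C, read 1 h post-reagent; Measured by: adenylate kinase release luminescence; Read-out: signal increase indicating cell lysis; Controls: Clomiphene as positive lysis control.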
PGC1a acetyl inh: modulators of PGC1a acetylation; U2OS PGC1a acetylation, AlphaScreen anti-acetyl-lysine; with virally co-expressed GCN5 acetyltransferase; 0.17% of 350,000 active; inhibition, % at 15.6 µM;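 active = every replicate shows inhibition of at least 40%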;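 note: 0% = neutral control wells and 100% = positive control wells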
FGF22 binding-1: shifts melting point of recombinant human FGF22. recombinant FGF22 thermal shift, SYPRO orange fluorescence; percent of sucrose octasulfate shift, DMSO zero. activity (Tm shift, normalised), % at 9.99 µM. 1.5% of 340,000 active;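 active = mean Tm shift, scaled 0 neutral to 100 positive control, at about 1.3% or above, every replicate too, limit read from the data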
Target sequence (Q9HCT0 whole entry, looked up): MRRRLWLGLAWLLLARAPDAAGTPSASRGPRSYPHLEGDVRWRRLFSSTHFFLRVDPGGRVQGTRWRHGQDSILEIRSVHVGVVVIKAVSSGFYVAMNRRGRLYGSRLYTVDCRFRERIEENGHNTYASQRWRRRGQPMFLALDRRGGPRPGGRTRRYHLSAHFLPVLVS
PglD inh: inhibitors of Campylobacter jejuni PglD acetyltransferase | purified PglD enzyme, DTNB colorimetric CoA detection | inhibition, % at 12.5 µM | 0.098% of 360,000 active | AID 602405; in the data active = inhibition above about 16%, passing the limit was not always enough
Vif imaging: blocks HIV Vif function | HEK293T cells, Vif self-association by quenched fluorescence, imaging, 24 h | inhibition, % at 7.49 µM | 0.35% of 340,000 active | AID 602346; in the data active = inhibition above about 50%, passing the limit was not always enough
FGF22 binding-2: binders of human FGF22 by thermal shift | thermal shift activity, °C (ΔTm) at 38 µM | 2% of 1,000 active | shares compounds with FGF22 binding-1 | recombinant FGF22 thermal shift, SYPRO orange fluorescence | AID 720646;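 active = fitted rise in melting shift crosses a set limit at or below the top valid dose tested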
SYPRO no-protein: compound-only SYPRO artifact for FGF22 binders | 2% of 1,000 active | AC50, µM (series often up to 38 µM) | compound-only SYPRO orange thermal shift counter-screen, no protein | shares compounds with FGF22 binding-1;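 active = rising signal whose fitted curve reaches the 0.54 level within the top valid dose, showing a melting point, actives reach about 13 µM in these data; inactive = the rest, including activity in the opposite direction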; note: value is where the raw curve crosses a fixed level and not half-maximal
Starred values were filed as active, the others as inactive; i = inactive; . = not tested or not shown; ! = not confirmed by another sample; [ ] = another dose, or the depositor's remark.

SMILES	Ecoli rRNA inh	Cneo AK release	PGC1a acetyl inh	FGF22 binding-1	PglD inh	Vif imaging	FGF22 binding-2	SYPRO no-protein
C[C@H]1CN([C@@H](C)CO)S(=O)(=O)c2ccc(C#Cc3ccncc3)cc2O[C@H]1CN(C)C(=O)Nc1ccc2c(c1)OCO2	-8	-18	-1	1.4*	7	.	-0.24	i
CN1C(=O)c2cc(NC(=O)c3cccc(F)c3)ccc2OC[C@@H]2O[C@H](CC(=O)NCC3CCCCC3)CC[C@@H]21	-1	-6	.	2.3*!	2	.	-0.16	i
C[C@@H]1CCCCO[C@H](CN(C)S(=O)(=O)c2cn(C)cn2)[C@@H](C)CN([C@@H](C)CO)C(=O)c2cc(NC(=O)C3CCCCC3)ccc2O1	2	-1	.	.	0	.	.	.
COc1ccc(CN(C)C[C@H]2Oc3ccc(NC(=O)Cc4ccccc4)cc3C(=O)N([C@H](C)CO)C[C@@H]2C)cc1	2	1	1	1.5*	-4	.	0.13[42 µM]	i
CCC(=O)N(C)C[C@@H]1Oc2ncc(-c3ccc(C#N)cc3)cc2C(=O)N([C@@H](C)CO)C[C@@H]1C	0	1	0	0	-2	.	.	.
NC(=O)[C@@H]1CCCN1Cc1nc(-c2cccs2)no1	41	.	.	1	.	-2	.	.
O=C(NCC1CCOCC1)c1ccc2nc(Cc3cccc(Cl)c3)oc2c1	1	0	.	1.4*	5	-4	0.33	i
CCCCNC(=O)COC(=O)c1ccc(C)c(NC(=O)c2ccco2)c1	6	.	9	0	.	-3	.	.
CC(C)C#Cc1ccc([C@@H]2[C@H](CO)N3C(=O)CN(C(=O)C4CCCCC4)C[C@@H]23)cc1	6	.	3	1.2*	.	.	0.34	i
Cc1cc(C(=O)Nc2cccc3ccccc23)n(-c2ccccc2)n1	-4	0	-3	3.2*	-1	1	0.14	i
COCC#Cc1ccc2c(c1)O[C@@H](CN(C)S(=O)(=O)c1cccc(F)c1)[C@H](C)CN([C@H](C)CO)S2(=O)=O	-5	0	-9	-1	8	.	.	.
O=C(C[C@@H]1C=C[C@H](NC(=O)c2cccc(F)c2)[C@H](CO)O1)NCc1ccccc1	-2	-1	-1	20*	0	.	-0.14	i
O=S(=O)(NCc1ccc2c(c1)OCO2)c1cccc(F)c1	-2	1	.	0	2	-3	.	.
CC(C)CCNC(=O)c1onc(CSc2ccncc2)c1C(=O)NCCC(C)C	4	2	.	18*	3	-4	0.095	8.3µM*
Cc1noc(C)c1S(=O)(=O)Nc1ccc2c(c1)C(=O)N([C@@H](C)CO)C[C@@H](C)[C@@H](CN(C)C(=O)NC1CCCCC1)OCCCC[C@@H](C)O2	-1	-1	.	-1	1	.	.	.
CN1C(=O)c2cc(NC(=O)c3cccc(F)c3)ccc2OC[C@@H]2O[C@@H](CC(=O)NC3CCC3)CC[C@H]21	0	-3	5	0	-3	.	.	.
CN(CC(=O)Nc1cccc(F)c1)C(=O)c1ccc(NC2CC2)c([N+](=O)[O-])c1	6	-2	8	-1	3	-3	.	.
CCC(C)NS(=O)(=O)c1ccc(S(=O)(=O)N2CC=C(c3ccc(F)cc3)CC2)cc1 (stereo not given)	-14	.	.	14*	.	-1	0.13	i
COc1cc(CC(=O)OCC(=O)Nc2ccc(N3CCOCC3)cc2)cc(OC)c1OC	10	1	7	42	-1	-1	.	.
COc1cccc(CNC(=O)C[C@H]2C=C[C@H](NC(=O)C3CCOCC3)[C@H](CO)O2)c1	3	8	-9	0	-3	.	.	.
CC=Cc1ccc2n(c1=O)C[C@H]1[C@H](CO)[C@@H](C(=O)N(C)C)N(CCC)[C@@H]21 (mixture of isomers)	3	.	2	.	.	.	.	.
CC=Cc1ccc2n(c1=O)C[C@H]1[C@H](CO)[C@@H](C(=O)NCC(F)(F)F)N(CCC)[C@@H]21 (mixture of isomers)	0	-6	.	0	-5	.	.	.
COc1ccc(NC(=O)N[C@H]2CC[C@@H](CCn3cc(-c4ccc(OC)cc4)nn3)O[C@@H]2CO)cc1	-4	-4	-7	1.3*	0	.	0.11[42 µM]	i
CC(=O)Nc1ccc(S(=O)(=O)NCCc2c[nH]c3ccc(C)cc23)cc1	-1	0	.	1.4*	-4	3	0.079	i
CN(c1ccccc1)S(=O)(=O)c1cccc(NC(=O)c2ccc3ncsc3c2)c1	-32	1	-4	1.4*	-9	-8	-0.047	i
SMILES	Ecoli rRNA inh	Cneo AK release	PGC1a acetyl inh	FGF22 binding-1	PglD inh	Vif imaging	FGF22 binding-2	SYPRO no-protein
CCc1ccc(NC(=O)c2ccc(-n3cncn3)c([N+](=O)[O-])c2)cc1	-8	0	-1	2.3*	6	-3	0.1	i
C[C@@H]1CN([C@@H](C)CO)C(=O)c2cccc(NC(=O)Nc3ccc4c(c3)OCO4)c2O[C@@H]1CN(C)S(=O)(=O)c1ccccc1	-1	-59	6	0	0	.	.	.
COc1ccc(NC(=O)Nc2ccc3c(c2)[C@H]2C[C@@H](CC(=O)O)O[C@@H](CO)[C@H]2O3)cc1	6	-3	8	0	-2	.	.	.
COc1ccc(CNC(=O)C[C@H]2C=C[C@H](NC(=O)c3ccc4c(c3)OCO4)[C@@H](CO)O2)cc1	2	-5	1	0	-3	.	.	.
COc1nsnc1NS(=O)(=O)c1ccc(NC(=S)NC(=O)c2cccnc2)cc1	-48	3	-5	1.6*	11	2	-0.021	i
N#C[C@H]1[C@@H](c2ccc(C3=CCCCC3)cc2)[C@@H](CO)N1S(=O)(=O)c1ccccc1	-1	-1	15	1.9*	-1	.	-0.2	i
C[C@@H]1CN([C@@H](C)CO)C(=O)Cc2cc(NC(=O)C3CC3)ccc2O[C@H]1CN(C)Cc1ccc(Cl)c(Cl)c1	-8	0	4	3.1*	5	.	-0.003	i
CS(=O)(=O)N1CC2(C1)[C@@H](c1ccccc1)[C@@H](CO)N2Cc1ccc(F)cc1	-5	.	-6	1.9*	.	.	0.087[42 µM]	i
CN1c2ccc(Br)cc2[C@H]2[C@H](CCN2S(=O)(=O)c2cccc(F)c2)[C@@H]1CO	-49	-9	-28	0	0	.	.	.
CC(=O)N(C)C[C@H]1Oc2ncc(C#C[C@H](C)O)cc2C(=O)N([C@@H](C)CO)C[C@@H]1C	7	1	-5	3.6*	3	.	-0.13	i
NC(=O)c1ccsc1NC(=O)COC(=O)Cc1c[nH]c2ccccc12	-18	0	1	1.8*	6	-10	.	i
C/C(=N\NC(=O)CNC(=O)c1ccncc1)c1ccc(C)cc1	12	.	9	1.6*	.	-4	0.043	i
COc1cc(NC(=O)c2cnc(N)s2)cc(C(=O)Nc2cccc(C(F)(F)F)c2)c1	-45	-9	-18	1.7*!	-2	2	0.064	i

High-throughput results (PubChem BioAssay)
